Screens: PubChem, Sanford-Burnham Center for Chemical Genomics
Rows were chosen to be rich in hits. Some 1.5% of all compounds tested hit in one or more screens of this group.
CXCR6 block: blocks human CXCR6 beta-arrestin recruitment; CHO-K1 PathHunter CXCR6 beta-arrestin, luminescence; inhibition, % at 20 µM; 0.36% of 360,000 active; AID 602244; in the data active = inhibition above about 34%, passing the limit was not always enough;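 note: antagonist mode with CXCL16 agonist at 10 nM final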
Target sequence (O00574 whole entry, looked up): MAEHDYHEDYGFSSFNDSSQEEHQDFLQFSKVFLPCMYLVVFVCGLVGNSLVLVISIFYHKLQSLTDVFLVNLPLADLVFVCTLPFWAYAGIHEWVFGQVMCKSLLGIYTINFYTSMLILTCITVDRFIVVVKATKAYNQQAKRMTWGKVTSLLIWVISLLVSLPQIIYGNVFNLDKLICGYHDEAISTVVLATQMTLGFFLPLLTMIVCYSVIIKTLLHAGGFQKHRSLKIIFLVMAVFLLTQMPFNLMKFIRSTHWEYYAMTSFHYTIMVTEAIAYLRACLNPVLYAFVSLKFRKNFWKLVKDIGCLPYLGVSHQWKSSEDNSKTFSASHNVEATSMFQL
hiPSC survival: hiPSC single-cell survival enhancement. survival enhancement, % at 20 µM. ATPlite luminescence; 100% = ROCK inhibitor wells, 0% = DMSO. 0.044% of 360,000 active; in the data active = survival enhancement above about 18%;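 note: cells exposed to compounds for 16 hours before the ATP read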
EBI2 block: EBI2 (human) antagonism; EBI2 beta-arrestin recruitment, luminescence, 7a,25-OHC stimulated; inhibition, % at 5 µM; 0.81% of 360,000 active; in the data active = inhibition above about 38%;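 note: enzyme fragment complementation signal reports receptor beta-arrestin coupling in cells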
CCR6 antagonist: CCR6 (human) receptor antagonism; P51684; CHO-K1 CCR6 PathHunter beta-arrestin, luminescence, CCL20-stimulated; inhibition, % at 20 µM; 0.49% of 340,000 active;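 active = compounds whose inhibition of the agonist-driven luminescence signal at 20 µM reaches about 50%, limit read from the data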;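 note: cells stimulated with CCL20 at 14 nM final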
Target sequence (P51684 whole entry, looked up): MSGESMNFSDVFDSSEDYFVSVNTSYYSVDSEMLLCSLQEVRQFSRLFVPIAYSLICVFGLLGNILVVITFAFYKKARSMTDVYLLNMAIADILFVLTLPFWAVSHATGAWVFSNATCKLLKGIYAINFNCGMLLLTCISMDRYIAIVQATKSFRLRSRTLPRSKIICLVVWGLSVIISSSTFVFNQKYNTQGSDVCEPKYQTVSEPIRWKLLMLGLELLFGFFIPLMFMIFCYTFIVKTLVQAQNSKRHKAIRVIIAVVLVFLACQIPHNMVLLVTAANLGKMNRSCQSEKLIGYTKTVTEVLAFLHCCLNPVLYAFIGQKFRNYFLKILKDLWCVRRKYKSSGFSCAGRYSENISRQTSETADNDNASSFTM
APJ ag: agonists of human APJ apelin receptor; 0.11% of 330,000 active; CHO-K1 APJ PathHunter beta-arrestin, luminescence; 0% DMSO wells, 100% apelin; activation, % at 20 µM;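 active = activation more than six SD over the plate average, tested at 20 µM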
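Incubation: overnight seeding, 90 min compound at 25 °C, 1 h detection; test system: PathHunter CHO-K1 APJ (AGTRL-1) beta-arrestin reporter cells; amount: 1000 cells/well; doses: one dose, 20 µM compound, 1% DMSO; measured by: beta-gal luminescence; measure: agonist-driven arrestin binding to APJ; benchmarks: negative DMSO alone, positive Apelin-13 at 10 nM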
APJ antagonist: APJ receptor antagonism. P35414. CHO-K1 APJ beta-arrestin complementation, luminescence. 0.32% of 330,000 active. inhibition, % at 20 µM;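 active = inhibition above about 40% at 20 µM, limit read from the data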;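 note: cells challenged with 10 nM apelin-13 agonist together with compound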
EBI2 conf: confirmation of human EBI2 receptor antagonists; 29% of 2,400 active; shares compounds with EBI2 block; AID 651997; EBI2 beta-arrestin luminescence, 7a,25-OHC antagonism; inhibition, % at 5 µM;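 active = inhibition of at least 50%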
EBI2 agonist: counter-screen for EBI2 antagonists: EBI2 agonist activity | EBI2-expressing cells, agonist mode, luminescence, 60 min; 0% vehicle, 100% 7α,25-dihydroxycholesterol control | 2,400 tested, under 10 active | AID 652000 | shares compounds with EBI2 block | activation, % at 5 µM;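 active = activation of at least 50%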
bGal cs: beta-galactosidase inhibition counter-screen; 1% of 2,400 active; purified beta-galactosidase, luminescent Galacton Star, 15 min; AID 652176; inhibition, % at 5 µM; shares compounds with EBI2 block;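 active = replicate-average signal at least 3 plate SD below neutral wells, shown as high inhibition, flagging enzyme-inhibiting false positives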;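 note: higher means stronger loss of beta-gal luminescence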
Each line names hits and unclear results; the compound was inactive in the other large screens (follow-up assays come after a bar, where shown).

O=C(c1cc2c(s1)-c1ccccc1OC2)N1CCN(c2ccccn2)CC1	EBI2 block 44.7 | EBI2 conf inactive | EBI2 agonist inactive | bGal cs inactive
C=CCC1(CC=C)CCCN1C(=O)C1CCC(=O)N(CCc2ccccc2)C1 (stereo not drawn)	EBI2 block 46 | EBI2 conf inactive | EBI2 agonist inactive | bGal cs inactive
CCOC(=O)c1c(NC(=S)NC(=O)c2cnn(CC)c2)sc2c1CCC(C)C2 (stereo not drawn)	EBI2 block 46 | EBI2 conf inactive | EBI2 agonist inactive | bGal cs inactive
O=C1C(Cl)=C(N2CCCCCC2)C(=O)N1c1ccc(Cl)cc1	none
CCc1ccc(C(C)NC(=O)/C=C/c2ccc(Br)cc2)cc1 (stereo not drawn)	EBI2 block 61 | EBI2 conf inactive | EBI2 agonist inactive | bGal cs inactive
COCCCN1C(=O)c2ccc(C(=O)Nc3ccc(OC)cc3)cc2C1=O	EBI2 block 58.1 | EBI2 conf inactive | EBI2 agonist inactive | bGal cs inactive
C=CCN1CCN(C(=O)c2ccc(-c3ccccc3)cc2)CC1	EBI2 block 77 | EBI2 conf inactive | EBI2 agonist inactive | bGal cs inactive
N#Cc1ccc(C(=O)Nc2cc(S(=O)(=O)Nc3ccc(Cl)cc3)ccc2N2CCCCC2)cc1	EBI2 block 52 | EBI2 conf inactive | EBI2 agonist inactive | bGal cs inactive
CCOc1ccc(OCCC(=O)Nc2cccc(S(=O)(=O)N3CCCC3)c2)cc1	none
Cc1ccc(S(=O)(=O)NC2CC(C)(C)N(O)C(C)(C)C2)cc1	none
Cc1cccc(C)c1N(CC(=O)Nc1cc(Cl)ccc1Oc1ccccc1)S(C)(=O)=O	EBI2 block 47.1 | EBI2 conf inactive | EBI2 agonist inactive | bGal cs inactive
Cc1nc2ccccc2c2oc(C(=O)N3CCN(C4CCCCC4)CC3)cc12	EBI2 block 87 | EBI2 conf 77 | EBI2 agonist inactive | bGal cs inactive
O=C(/C=C/c1ccccc1)N1CCCN(C(=O)/C=C/c2ccccc2)CC1	EBI2 block 79 | EBI2 conf 53 | EBI2 agonist inactive | bGal cs inactive
O=C(O)C1CCN(C(=O)c2ccc(Cl)cc2)CC1	none
COc1ccc(N2CCN(C(=O)c3ccc4c(c3)CC(c3ccccc3)OC4=O)CC2)cc1 (stereo not drawn)	EBI2 block 91.3 | EBI2 conf 78.4 | EBI2 agonist inactive | bGal cs inactive
Cc1ccc(S(=O)(=O)N2CCCC2C(=O)NCc2ccncc2)cc1 (stereo not drawn)	none
CCOc1ccc(NC(=S)Nc2ccc(C)c([N+](=O)[O-])c2)cc1	EBI2 block 65 | EBI2 conf 66 | EBI2 agonist inactive | bGal cs inactive
CC(Sc1nc2cc([N+](=O)[O-])ccc2n1-c1ccc(F)cc1)C(=O)NCc1ccc2c(c1)OCO2 (stereo not drawn)	EBI2 block 54 | EBI2 conf inactive | EBI2 agonist inactive | bGal cs inactive
Cn1c(=O)c2cc(NC(=O)NCc3ccc(F)cc3)ccc2n1Cc1cccc(C(F)(F)F)c1	none (no result: CCR6 antagonist, APJ ag, APJ antagonist)
O=C(c1cc(=O)c2ccccc2o1)N1CCN(c2ccccc2F)CC1	EBI2 block 64 | EBI2 conf inactive | EBI2 agonist inactive | bGal cs inactive
COc1ccc(OCC(=O)N2CCC(Cc3ccccc3)CC2)cc1	EBI2 block 92 | EBI2 conf 77 | EBI2 agonist inactive | bGal cs inactive
Cc1ccc(C(=O)CCC(=O)N2CCN(C/C=C/c3ccccc3)CC2)cc1	none (no result: CCR6 antagonist, APJ ag, APJ antagonist)
CCOC(=O)C1=C(O)/C(=C/c2cc(OC)c(O)c(OC)c2)SC1=Nc1ccc(OC)cc1	EBI2 block 49.3 (no result: APJ ag, APJ antagonist) | EBI2 conf inactive | EBI2 agonist inactive | bGal cs inactive
Cc1ccc(NC(=S)Nc2cccc3ccccc23)cc1	none
Cc1ccccc1Oc1ncnc2oc(-c3ccccc3)cc12	EBI2 block 65 | EBI2 conf inactive | EBI2 agonist inactive | bGal cs inactive
CNC(=S)N/N=C/c1ccccc1Cl	none
O=C(NCc1ccc(Cl)cc1)C1CCN(S(=O)(=O)c2cc([N+](=O)[O-])ccc2Cl)CC1	EBI2 block 47 | EBI2 conf inactive | EBI2 agonist inactive | bGal cs inactive
COc1ccc(OCCN2CCC(C(=O)NC(c3ccc(F)cc3)c3ccc4ccccc4n3)CC2)cc1 (stereo not drawn)	EBI2 block 52.9 (no result: CCR6 antagonist, APJ ag, APJ antagonist) | EBI2 conf inactive | EBI2 agonist inactive | bGal cs inactive
O=C(OCc1nnc(-c2ccc([N+](=O)[O-])cc2)o1)C1CCN(C(=O)c2ccc(Cl)cc2)CC1	EBI2 block 50 | EBI2 conf inactive | EBI2 agonist inactive | bGal cs inactive
Cc1cc(Br)c2c(c1)/C(=C/C(=O)c1cccs1)C(=O)N2	none
CC(CCc1ccccc1)NCc1ccc(Cl)cc1Cl (stereo not drawn)	EBI2 block 62 | EBI2 conf inactive | EBI2 agonist inactive | bGal cs inactive
Cc1nc(C)c(-c2csc(Nc3cccc(O)c3)n2)s1	none
Cn1cnc2c(cnn2C)c1=O	none (no result: APJ ag, APJ antagonist)
CNC(=S)Nc1ccc(OC(F)(F)F)cc1	none
CCN(CC(=O)NCc1ccc(Cl)cc1)C(=O)CSc1ccc(Br)cc1	EBI2 block 68 | EBI2 conf inactive | EBI2 agonist inactive | bGal cs inactive
O=[N+]([O-])c1ccc(NN=Cc2cccc(O)c2)nc1	none (no result: APJ ag, APJ antagonist)
Cc1ccc(C)c(S(=O)(=O)N2CCN(C(=O)C3CCN(C(=O)c4ccc(F)cc4)CC3)CC2)c1	none
CCOc1ccccc1CN1CCN(CCCc2ccccc2)CC1CCO (stereo not drawn)	none
O=C(NNC(=O)c1cccc(Br)c1)Nc1ccc(Cl)cc1	none
COc1ccc(N(CC(=O)NCCOc2ccccc2)S(=O)(=O)c2ccc(C)cc2)cc1	EBI2 block 87 | EBI2 conf 64 | EBI2 agonist inactive | bGal cs inactive
